Source: ChEMBL document CHEMBL5247578, “Effective synthesis of benzimidazoles-imidazo[1,2-a]pyrazine conjugates: A comparative study of mono-and bis-benzimidazoles for antitumor activity” (Eur J Med Chem, 2019)

What was measured:
U-251 = test: Antiproliferative activity against human U-251 cells assessed as cell growth inhibition at 10 uM incubated for 48 hrs by sulforhodamine B assay relative to control; assay type: functional
How it was run: (§1)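 NCI-60 single-dose screen at 10^-5 M. Cells grown in RPMI 1640 with 5% FBS and 2 mM L-glutamine, plated at 5,000–40,000 cells/well, and preincubated 24 h. Drug (DMSO stock) added and incubated 48 h at 37 °C, 5% CO2. Adherent cells fixed with cold TCA, stained with 0.4% SRB in 1% acetic acid, dye solubilized in 10 mM trizma base, A515 read. Percent growth taken against time-zero and untreated control.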

[1] = n-Octanol/phosphate buffer partition coefficient, logP of the compound at pH 7.4 incubated for 85 mins by shake-flask method; assay type: physicochemical
How it was run: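 Octanol–water partition by shake-flask: n-octanol with 0.15 M phosphate buffer pH 7.4 at 10:1 volumes. Buffer-phase absorbance read before mixing, then shaken 50 min and centrifuged at 2500 rpm for 35 min. Buffer absorbance read again; P = (Ai−Af)/Af × Vw/Vo.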

LOX IMVI = test: Antiproliferative activity against human LOX IMVI cells assessed as cell growth inhibition at 10 uM incubated for 48 hrs by sulforhodamine B assay relative to control; assay type: functional; how it was run: as §1
BT-549 = test: Antiproliferative activity against human BT-549 cells assessed as cell growth inhibition at 10 uM incubated for 48 hrs by sulforhodamine B assay relative to control; assay type: functional
How it was run: (§2)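 Single-dose NCI-60 prescreen at 10^-5 M. Cells in RPMI 1640 with 5% FBS and 2 mM L-glutamine, seeded 5,000–40,000 cells/well with 24 h preincubation, then drug exposure for 48 h at 37 °C under 5% CO2. Growth read by SRB staining of TCA-fixed cells at 515 nm against time-zero and untreated controls. Negative growth values denote cell kill.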

NCI/ADR-RES = test: Antiproliferative activity against human NCI/ADR-RES cells assessed as cell growth inhibition at 10 uM incubated for 48 hrs by sulforhodamine B assay relative to control; assay type: functional; how it was run: as §1
MDA-MB-468 = test: Antiproliferative activity against human MDA-MB-468 cells assessed as cell growth inhibition at 10 uM incubated for 48 hrs by sulforhodamine B assay relative to control; assay type: functional; how it was run: as §1
M14 = test: Antiproliferative activity against human M14 cells assessed as cell growth inhibition at 10 uM incubated for 48 hrs by sulforhodamine B assay relative to control; assay type: functional; how it was run: as §1
SF-539 = test: Antiproliferative activity against human SF-539 cells assessed as cell growth inhibition at 10 uM incubated for 48 hrs by sulforhodamine B assay relative to control; assay type: functional; how it was run: as §1
UO-31 = test: Antiproliferative activity against human UO-31 cells assessed as cell growth inhibition at 10 uM incubated for 48 hrs by sulforhodamine B assay relative to control; assay type: functional; how it was run: as §1
786-0 = test: Antiproliferative activity against human 786-0 cells assessed as cell growth inhibition at 10 uM incubated for 48 hrs by sulforhodamine B assay relative to control; assay type: functional; how it was run: as §2
ACHN = test: Antiproliferative activity against human ACHN cells assessed as cell growth inhibition at 10 uM incubated for 48 hrs by sulforhodamine B assay relative to control; assay type: functional; how it was run: as §2
HL-60 = test: Antiproliferative activity against human HL-60 cells assessed as cell growth inhibition at 10 uM incubated for 48 hrs by sulforhodamine B assay relative to control; assay type: functional
How it was run: (§3)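 NCI-60 one-dose prescreen at 10^-5 M. Cells grown in RPMI 1640 with 5% FBS and 2 mM glutamine, preincubated 24 h, then exposed 48 h at 37 °C. Adherent lines TCA-fixed, SRB-stained, A515 read. Growth percent relative to time-zero and control; negative values mean cell kill.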

RXF 393 = test: Antiproliferative activity against human RXF 393 cells assessed as cell growth inhibition at 10 uM incubated for 48 hrs by sulforhodamine B assay relative to control; assay type: functional; how it was run: as §1
SK-MEL-2 = test: Antiproliferative activity against human SK-MEL-2 cells assessed as cell growth inhibition at 10 uM incubated for 48 hrs by sulforhodamine B assay relative to control; assay type: functional; how it was run: as §1
NCI-H322M = test: Antiproliferative activity against human NCI-H322M cells assessed as cell growth inhibition at 10 uM incubated for 48 hrs by sulforhodamine B assay relative to control; assay type: functional; how it was run: as §1
OVCAR-3 = test: Antiproliferative activity against human OVCAR-3 cells assessed as cell growth inhibition at 10 uM incubated for 48 hrs by sulforhodamine B assay relative to control; assay type: functional; how it was run: as §1
EKVX = test: Antiproliferative activity against human EKVX cells assessed as cell growth inhibition at 10 uM incubated for 48 hrs by sulforhodamine B assay relative to control; assay type: functional; how it was run: as §3
OVCAR-8 = test: Antiproliferative activity against human OVCAR-8 cells assessed as cell growth inhibition at 10 uM incubated for 48 hrs by sulforhodamine B assay relative to control; assay type: functional; how it was run: as §1
HCT-15 = test: Antiproliferative activity against human HCT-15 cells assessed as cell growth inhibition at 10 uM incubated for 48 hrs by sulforhodamine B assay relative to control; assay type: functional; how it was run: as §3
MOLT-4 = test: Antiproliferative activity against human MOLT-4 cells assessed as cell growth inhibition at 10 uM incubated for 48 hrs by sulforhodamine B assay relative to control; assay type: functional; how it was run: as §1
SR = test: Antiproliferative activity against human SR cells assessed as cell growth inhibition at 10 uM incubated for 48 hrs by sulforhodamine B assay relative to control; assay type: functional; how it was run: as §1
SF-295 = test: Antiproliferative activity against human SF-295 cells assessed as cell growth inhibition at 10 uM incubated for 48 hrs by sulforhodamine B assay relative to control; assay type: functional; how it was run: as §1
MCF7 = test: Antiproliferative activity against human MCF7 cells assessed as cell growth inhibition at 10 uM incubated for 48 hrs by sulforhodamine B assay relative to control; assay type: functional; how it was run: as §1
DU-145 = test: Antiproliferative activity against human DU-145 cells assessed as cell growth inhibition at 10 uM incubated for 48 hrs by sulforhodamine B assay relative to control; assay type: functional; how it was run: as §3
MDA-MB-435 = test: Antiproliferative activity against human MDA-MB-435 cells assessed as cell growth inhibition at 10 uM incubated for 48 hrs by sulforhodamine B assay relative to control; assay type: functional; how it was run: as §1
MDA-MB-231 = test: Antiproliferative activity against human MDA-MB-231 cells assessed as cell growth inhibition at 10 uM incubated for 48 hrs by sulforhodamine B assay relative to control; assay type: functional; how it was run: as §1
HCT-116 = test: Antiproliferative activity against human HCT-116 cells assessed as cell growth inhibition at 10 uM incubated for 48 hrs by sulforhodamine B assay relative to control; assay type: functional; how it was run: as §3
SF-268 = test: Antiproliferative activity against human SF-268 cells assessed as cell growth inhibition at 10 uM incubated for 48 hrs by sulforhodamine B assay relative to control; assay type: functional; how it was run: as §1
SNB-19 = test: Antiproliferative activity against human SNB-19 cells assessed as cell growth inhibition at 10 uM incubated for 48 hrs by sulforhodamine B assay relative to control; assay type: functional; how it was run: as §1
HT-29 = test: Antiproliferative activity against human HT-29 cells assessed as cell growth inhibition at 10 uM incubated for 48 hrs by sulforhodamine B assay relative to control; assay type: functional; how it was run: as §1
A498 = test: Antiproliferative activity against human A498 cells assessed as cell growth inhibition at 10 uM incubated for 48 hrs by sulforhodamine B assay relative to control; assay type: functional; how it was run: as §2

Compound | inhibition at 10 µM (U-251) [%] | logD at 1.417 h [1] | inhibition at 10 µM (LOX IMVI) [%] | inhibition at 10 µM (NCI/ADR-RES) [%] | inhibition at 10 µM (MDA-MB-468) [%] | inhibition at 10 µM (SF-539) [%] | inhibition at 10 µM (UO-31) [%] | inhibition at 10 µM (786-0) [%] | inhibition at 10 µM (ACHN) [%] | inhibition at 10 µM (HL-60) [%] | inhibition at 10 µM (RXF 393) [%] | inhibition at 10 µM (SK-MEL-2) [%] | inhibition at 10 µM (OVCAR-3) [%] | inhibition at 10 µM (EKVX) [%] | inhibition at 10 µM (OVCAR-8) [%] | inhibition at 10 µM (HCT-15) [%] | inhibition at 10 µM (MOLT-4) [%] | inhibition at 10 µM (SR) [%] | inhibition at 10 µM (SF-295) [%] | inhibition at 10 µM (MCF7) [%] | other results
Fc1ccc(-c2cn3ccnc3c(-c3ccc4ncn(C5CCCCC5)c4c3)n2)cc1 | 7.94 | 2.01 | 3.5 | 0.69 | 19.5 | 17.3 | 37.8 | 11.2 | 9.02 | 2.03 | 24.4 | 9.82 | 7.88 | 10.5 | 9.54 | 7.59 | 25.2 | 20.4 | 7.93 | 9.17 | inhibition at 10 µM (BT-549): 20.3%; inhibition at 10 µM (M14): 2.98%; inhibition at 10 µM (NCI-H322M): 0.01%; inhibition at 10 µM (DU-145): 1.17%; inhibition at 10 µM (MDA-MB-435): 1.78%; inhibition at 10 µM (MDA-MB-231): 15.8%; inhibition at 10 µM (HCT-116): 18%; inhibition at 10 µM (SF-268): 10.7%; inhibition at 10 µM (SNB-19): 14.2%
Cc1cccc(-c2cn3ccnc3c(-c3ccc4ncn(Cc5ccccc5)c4c3)n2)c1 | 19.4 | 2.16 | 14.8 | 12.1 | 16.6 | 7.28 | 41.7 | 21.4 | 12.4 | 18.2 | 2.01 | 6.34 | 13.9 | 22.3 | 11.5 | 35.2 | 36.9 | 11 | 14.3 | 22.2 | inhibition at 10 µM (HT-29): 42%; inhibition at 10 µM (A498): 22.1%; inhibition at 10 µM (DU-145): 14.2%; inhibition at 10 µM (MDA-MB-435): 0.94%; inhibition at 10 µM (MDA-MB-231): 28.4%; inhibition at 10 µM (HCT-116): 36.7%; inhibition at 10 µM (SF-268): 7.22%; inhibition at 10 µM (SNB-19): 2.58%
c1cn2cc(-c3ccc4c(c3)ncn4C3CCCCC3)nc(-c3ccc4ncn(C5CCCCC5)c4c3)c2n1 | 38.7 | 1.9 | 25.9 | 27 | 14.9 | 35.7 | 25.6 | 25.8 | 5.48 | 30 | 37.4 | 13.7 | 3.05 | 60.2 | 42.6 | 35.6 | 56.9 | 50 | 50.6 | 19.1 | inhibition at 10 µM (BT-549): 27.7%; inhibition at 10 µM (HT-29): 58.2%; inhibition at 10 µM (M14): 6.98%; inhibition at 10 µM (A498): 16.3%; inhibition at 10 µM (DU-145): 8.72%; inhibition at 10 µM (MDA-MB-435): 7.38%; inhibition at 10 µM (MDA-MB-231): 28.9%; inhibition at 10 µM (HCT-116): 29.1%; inhibition at 10 µM (SF-268): 18.4%; inhibition at 10 µM (SNB-19): 10.6%
Clc1ccc(-c2cn3ccnc3c(-c3ccc4ncn(C5CCCCC5)c4c3)n2)cc1 | 11.3 | 1.51 | 14.8 | 11.1 | 10.6 | 6.3 | 36.1 | 12.1 | 5.45 | 15.6 | 6.73 | 10.9 | 10.8 | 13.1 | 3.78 | 15.5 | 8.87 | 18.5 | 14.5 | 21.8 | inhibition at 10 µM (BT-549): 23.8%; inhibition at 10 µM (HT-29): 16.4%; inhibition at 10 µM (M14): 10%; inhibition at 10 µM (MDA-MB-435): 36.7%; inhibition at 10 µM (MDA-MB-231): 15.3%; inhibition at 10 µM (HCT-116): 7.34%; inhibition at 10 µM (SF-268): 4.83%; inhibition at 10 µM (SNB-19): 15.8%
